“And” between values parts separate entries of the source, which are not always exact repeats. Equal values may be shown once.
Columns and labels:
Acanthocheilonema viteae [1] = assay: In vivo anti-filarial (macrofilaricidal) activity at an ip dose of 50 mg/kg (for 5 days) against A. viteae in Mastomys coucha.; format: functional; details: route intraperitoneal
How it was run: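 Infected *Mastomys coucha* were dosed for 5 consecutive days, either 50 mg/kg ip or 200 mg/kg orally. Compounds were given as fine suspensions in 1% Tween 80. Each dose level used two to three animals, with at least two replicates to confirm activity. Micro- and macrofilaricidal action was scored by the cited earlier method.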

Acanthocheilonema viteae [2] = assay: Antifilarial activity as percent of surviving A. viteae in Mastomys coucha sterlized after an intraperitoneal dose of 50 mg/kg (for 5 days).; format: functional
How it was run: (§1)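 Acanthocheilonema viteae infection in Mastomys coucha; compounds given as fine suspensions in 1% Tween 80 for 5 consecutive days, 50 mg/kg ip and/or 200 mg/kg orally. Micro- and macrofilaricidal action and sterilisation of surviving female worms were scored. Two to three animals per dose level, with at least two replicate experiments.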

Acanthocheilonema viteae [3] = assay: In vivo anti-filarial (microfilaricidal) activity at an ip dose of 50 mg/kg (for 5 days) against A. viteae in Mastomys coucha.; format: functional; details: route intraperitoneal; how it was run: as §1
Mus musculus [4] = assay: In vivo anti-filarial (maf-macrofilaricidal) activity at an po dose of 250 mg/kg (for 5 days) against Brugia malayi; format: functional
How it was run: (§2)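 Male *Mastomys* infected at 6 weeks old with *B. malayi* larvae were dosed for 5 days, 50 mg/kg ip or 250 mg/kg orally, as a 1% Tween 80 suspension. Screening followed the *A. viteae* scheme. Micro- and macrofilaricidal action and sterilization of surviving female worms were scored. Each dose used two to three animals, with at least duplicate confirmation.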

Mus musculus [5] = assay: In vivo anti-filarial (mif-microfilaricidal) activity at an po dose of 250 mg/kg (for 5 days) against Brugia malayi; format: functional
How it was run: (§3)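 Male Mastomys, 6 weeks old, each inoculated with 50 infective Brugia malayi larvae recovered from infected Aedes aegypti. Screening followed the A. viteae protocol, with a 1% Tween 80 suspension for 5 days at 50 mg/kg ip or 250 mg/kg orally. Micro- and macrofilaricidal action and sterilisation of surviving females were scored. Two to three animals per dose.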

Mus musculus [6] = assay: In vivo anti-filarial (maf-macrofilaricidal) activity at an ip dose of 50 mg/kg (for 5 days) against Brugia malayi; format: functional; details: route intraperitoneal; how it was run: as §2
Rattus norvegicus [7] = assay: (§4) In vivo anti-filarial (maf-macrofilaricidal) activity at an ip dose of 30 mg/kg (for 5 days) against Litomosoides carinii in cotton rats; format: functional; details: route intraperitoneal
How it was run: (§5)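 They received 30 mg/kg ip for 5 consecutive days as a 1% Tween 80 suspension. Blood microfilariae were counted before treatment and then weekly until day 42. Animals were then killed and adult worm condition scored.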

Mus musculus [8] = assay: In vivo anti-filarial (mif-microfilaricidal) activity at an ip dose of 50 mg/kg (for 5 days) against Brugia malayi; format: functional; details: route intraperitoneal; how it was run: as §2
Rattus norvegicus [9] = assay: Antifilarial activity evaluated as percent of surviving Litomosoides carinii in cotton rats that were sterlized after an ip dose of 30 mg/kg (for 5 days); format: functional; details: route intraperitoneal
How it was run: (§6)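 Cotton rats (Sigmodon hispidus), 6 weeks old, infected with Litomosoides carinii through the mite vector Liponyssus bacoti. Animals with ≥250 microfilariae/5 mm blood were used. Dosed 30 mg/kg ip for 5 consecutive days as a 1% Tween 80 suspension. Blood microfilariae were checked before treatment and weekly until day 42, when animals were killed and adult male and female worms examined.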

Rattus norvegicus [10] = assay: In vivo anti-filarial (mif-microfilaricidal) activity at an ip dose of 30 mg/kg (for 5 days) against Litomosoides carinii in cotton rats; format: functional; details: route intraperitoneal; how it was run: as §5
Mus musculus [11] = assay: Antifilarial activity evaluated as percent of surviving Brugia malayi that were sterlized after an ip dose of 50 mg/kg (for 5 days); format: functional; details: route intraperitoneal; how it was run: as §3
Acanthocheilonema viteae [12] = assay: In vivo anti-filarial (mif-microfilaricidal) activity at an ip dose of 200 mg/kg (for 5 days) against A. viteae in Mastomys coucha
Acanthocheilonema viteae [13] = assay: In vivo anti-filarial (mif-macrofilaricidal) activity at an oral dose of 200 mg/kg (for 5 days) against A. viteae in Mastomys coucha
Rattus norvegicus [14] = assay: as §4; format: functional; details: route intraperitoneal; how it was run: as §6; remark: listed apart in the source
Mus musculus [15] = assay: In vivo anti-filarial (mif-microfilaricidal) activity at an oral dose of 200 mg/kg (for 5 days) against A. viteae in Mastomys coucha; format: functional; how it was run: as §1
Acanthocheilonema viteae [16] = assay: In vivo anti-filarial (maf-macrofilaricidal) activity at an oral dose of 200 mg/kg (for 5 days) against A. viteae in Mastomys coucha
Mus musculus [17] = assay: In vivo anti-filarial (mif-microfilaricidal) activity at an ip dose of 100 mg/kg (for 5 days) against Brugia malayi; format: functional; details: route intraperitoneal
Mus musculus [18] = assay: In vivo anti-filarial (maf-macrofilaricidal) activity at an ip dose of 100 mg/kg (for 5 days) against Brugia malayi; format: functional; details: route intraperitoneal
Rattus norvegicus [19] = assay: In vivo anti-filarial (mif-microfilaricidal) activity at an ip dose of 75 mg/kg (for 5 days) against Litomosoides carinii in cotton rats; format: functional; details: route intraperitoneal

SMILES | Activity (Acanthocheilonema viteae [1]) | Activity (Acanthocheilonema viteae [2]) | Activity (Acanthocheilonema viteae [3]) | other results
COC(=O)c1cc2c([nH]c3ccccc32)c(-c2cccc(Br)c2)n1 | 84% | 100% | 0% | –
COC(=O)c1cc2c([nH]c3ccccc32)c(-c2cccc(Cl)c2)n1 | 81% | – | 0% | –
Cc1ccc(-c2[nH]c(CO)cc3c4ccccc4nc2-3)cc1 | 0% | 40% | 0% | –
COC(=O)c1cc2c([nH]c3ccccc32)c(-c2ccsc2)n1 | 60% | – | 0% | –
COC(=O)C1Cc2c([nH]c3ccccc23)C(c2ccc(F)cc2)N1 (stereo not given) | 25% | – | 0% | –
NC(=O)c1cc2c([nH]c3ccccc32)c(-c2ccsc2)n1 | 89% | – | 0% | –
COC(=O)C1Cc2c([nH]c3ccccc23)C(c2ccc(C)cc2)N1 (stereo not given) | 90% | – | 0% | –
OCc1cc2c([nH]c3ccccc32)c(-c2ccc(Cl)cc2)n1 | 56% | 75% | 76% | Activity (Mus musculus [4]): 56% and 69%; Activity (Mus musculus [5]): 0%; Activity (Mus musculus [6]): 62%; Activity (Rattus norvegicus [7]): 95%; Activity (Mus musculus [8]): 0%; Activity (Rattus norvegicus [9]): 0%; Activity (Rattus norvegicus [10]): 29%; Activity (Mus musculus [11]): 85%; Activity (Acanthocheilonema viteae [12]): 0%; Activity (Acanthocheilonema viteae [13]): 94%
COC(=O)c1cc2c([nH]c3ccccc32)c(-c2ccccc2F)n1 | 44% | – | 0% | –
COC(=O)C1Cc2c([nH]c3ccccc23)C(c2ccsc2)N1 (stereo not given) | 57% | – | 0% | –
COC(=O)c1cc2c([nH]c3ccccc32)c(-c2ccccc2Cl)n1 | 94% | – | 0% | –
NC(=O)c1cc2c([nH]c3ccccc32)c(-c2ccc(Cl)cc2)n1 | 0% | 60% | 0% | –
COC(=O)C1Cc2c([nH]c3ccccc23)C(c2ccc(Cl)cc2)N1 (stereo not given) | 39% | 100% | 94% | –
COC(=O)c1cc2c([nH]c3ccccc32)c(-c2cccs2)n1 | 45% | 0% | 62% | –
OCc1cc2c([nH]c3ccccc32)c(-c2ccc(F)cc2)n1 | 75% | – | 0% | –
NC(=O)c1cc2c([nH]c3ccccc32)c(-c2cccc(Cl)c2)n1 | 0% | 50% | 84% | –
NC(=O)c1cc2c([nH]c3ccccc32)c(-c2cccs2)n1 | 0% | – | 93% | –
COC(=O)C1Cc2c([nH]c3ccccc23)C(c2cccc(Br)c2)N1 (stereo not given) | 0% | – | 90% | –
COC(=O)c1cc2c([nH]c3ccccc32)c(-c2ccc(C)cc2)n1 | 100% | – | 0% | –
NNC(=O)c1cc2c([nH]c3ccccc32)c(-c2ccsc2)n1 | 0% | – | 91% | –
COC(=O)C1Cc2c([nH]c3ccccc23)C(c2cccc(Cl)c2)N1 (stereo not given) | 50% | – | 0% | –
COC(=O)C1Cc2c([nH]c3ccccc23)C(c2ccccc2Cl)N1 (stereo not given) | 93% | – | 0% | Activity (Rattus norvegicus [14]): 20%; Activity (Rattus norvegicus [9]): 88%; Activity (Rattus norvegicus [10]): 0%; Activity (Mus musculus [15]): 0%; Activity (Acanthocheilonema viteae [16]): 0%
COC(=O)c1cc2c([nH]c3ccccc32)c(-c2ccc(F)cc2)n1 | 56% | 67% | 0% | –
NC(=O)c1cc2c([nH]c3ccccc32)c(-c2ccccc2Cl)n1 | 86% | 100% | 44% | –
NC(=O)c1cc2c([nH]c3ccccc32)c(-c2cccc(Br)c2)n1 | 69% | – | 0% | –
CCN(CC)C(=O)N1CCN(C)CC1.O=C(O)CC(O)(CC(=O)O)C(=O)O [DIETHYLCARBAMAZINE CITRATE] | 0% | – | 90% | Activity (Rattus norvegicus [14]): 0%; Activity (Mus musculus [17]): 90%; Activity (Mus musculus [18]): 0%; Activity (Rattus norvegicus [19]): 90%

Source: ChEMBL document CHEMBL1132723, “Potent 1,3-disubstituted-9H-pyrido[3,4-b]indoles as new lead compounds in antifilarial chemotherapy” (1999)
